The record followed here is ChEMBL document CHEMBL4184297, “Discovery and validation of 2-styryl substituted benzoxazin-4-ones as a novel scaffold for rhomboid protease inhibitors” (Bioorg Med Chem Lett, 2018).

Assay [1] deals with Escherichia coli. Nature of the assay: Inhibition of recombinant Escherichia coli N-terminal His-tagged rhomboid protease GlpG expressed in Escherichia coli C43(DE3) cells at 250 uM using gurken as substrate preincubated for 30 mins followed by substrate addition measured after 90 mins by SDS-PAGE analysis.
Assay [2] deals with Escherichia coli. Briefly: Reversible inhibition of recombinant Escherichia coli N-terminal His-tagged rhomboid protease GlpG expressed in Escherichia coli C43(DE3) cells assessed as recovery of enzyme activity at 10 uM using KSp76 as substrate preincubated for 1 hr followed by substrate addition measured over 120 mins by rapid dilution based fluorescence assay. A digest of the protocol: (§1)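 Rapid-dilution recovery. Inhibitor preincubated 1 h with 0.4 µM GlpG in 20 mM HEPES-NaOH pH 7.4, 150 mM NaCl, 0.05% DDM, then diluted 100-fold into buffer with 10 µM KSp76. Fluorescence (ex 553/em 583) monitored continuously for 120 min.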

The test system of assay [3] is Escherichia coli. Nature of the assay: Binding affinity to wild type recombinant Escherichia coli rhomboid protease GlpG expressed in Escherichia coli C43(DE3) cells by electrospray mass spectrometric analysis. The method in brief:
(§2)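 GlpG (wild type or rhomboid mutants) expressed in E. coli C43(DE3) and purified, then reacted in vitro with compound or vehicle. Covalent adduct detected by electrospray mass spectrometry as an added peak with the expected mass shift over free enzyme. Two independent experiments.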

Assay [4] concerns the target T1, Neutrophil elastase (Homo sapiens) (UniProt P08246).
T1 sequence (whole entry): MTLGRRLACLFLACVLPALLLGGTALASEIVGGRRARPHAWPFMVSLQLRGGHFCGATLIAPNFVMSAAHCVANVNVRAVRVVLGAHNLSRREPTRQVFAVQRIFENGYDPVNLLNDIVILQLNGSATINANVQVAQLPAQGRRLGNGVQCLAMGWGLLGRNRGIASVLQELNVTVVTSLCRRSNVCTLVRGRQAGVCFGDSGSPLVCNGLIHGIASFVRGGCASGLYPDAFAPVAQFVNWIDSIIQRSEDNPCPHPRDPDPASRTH
Briefly: Inhibition of human neutrophil elastase at 10 uM using N-Methoxysuccinyl-Ala-Ala-Pro-Val-p-nitroanilid as substrate preincubated for 20 mins followed by substrate addition measured at 1 min time interval for 5 mins by fluorescence assay.

Assay [5] has as its target T2, Rhomboid protease GlpG (Escherichia coli (strain K12)) (UniProt P09391).
T2 sequence (whole entry): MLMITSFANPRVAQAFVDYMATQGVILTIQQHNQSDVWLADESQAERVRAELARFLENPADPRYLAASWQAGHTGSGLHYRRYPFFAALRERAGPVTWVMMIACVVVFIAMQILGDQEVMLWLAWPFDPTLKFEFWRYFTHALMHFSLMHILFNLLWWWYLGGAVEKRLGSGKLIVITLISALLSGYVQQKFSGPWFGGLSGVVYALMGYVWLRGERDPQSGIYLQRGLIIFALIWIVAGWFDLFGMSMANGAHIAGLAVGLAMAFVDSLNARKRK
Briefly: Binding affinity to recombinant Escherichia coli rhomboid protease GlpG His150 mutant expressed in Escherichia coli C43(DE3) cells by electrospray mass spectrometric analysis. The method in brief: as §2

The target in assay [6] is Chymotrypsinogen A (Bos taurus) (UniProt P00766). Nature of the assay: Inhibition of bovine alpha-chymotrypsin at 250 uM using N-Succinyl-Ala-AlaPro-Phe-p-nitroanilide as substrate incubated for 30 mins followed by substrate addition measured over 5 mins by spectroscopic method.
Assay [7] can be described thus: Inhibition of recombinant Escherichia coli N-terminal His-tagged rhomboid protease GlpG expressed in Escherichia coli C43(DE3) cells using KSp76 as substrate incubated for 1 hr followed by substrate addition by fluorescence assay. The method in brief: (§3)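 Started with 10 µM quenched fluorogenic peptide (KSp35 or KSp76). Fluorescence normalized to DMSO and plotted against log concentration; apparent IC50 from nonlinear regression.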

The species named for another assay is Bos taurus. Nature of the assay: Inhibition of bovine pancreas trypsin at 10 uM using Z-Gly-Gly-Argaminomethylcoumarin as substrate preincubated for 30 mins followed by substrate addition measured at 1 min time interval for 5 mins by fluorescence assay. A digest of the protocol: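 Compound or DMSO preincubated with 10 nM bovine pancreatic trypsin in PBS for 30 min at 30°C. Started with Z-Gly-Gly-Arg-AMC (1 mM stock). AMC fluorescence (ex 340/em 440) read every 1 min for 5 min. Initial slope gives velocity; % activity = V inhibitor/V DMSO × 100.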

Assay [8] has as its system Escherichia coli. Briefly: Reversible inhibition of recombinant Escherichia coli N-terminal His-tagged rhomboid protease GlpG expressed in Escherichia coli C43(DE3) cells assessed as recovery of enzyme activity at 50 uM using KSp76 as substrate preincubated for 1 hr followed by substrate addition measured over 120 mins by rapid dilution based fluorescence assay. A digest of the protocol:
as §1

Assay [9] relates to T3, Rhomboid protease GlpG (Escherichia coli (strain K12)), P09391 [H254A].
T3 sequence (whole entry): T2 sequence (whole entry) with H254A
Briefly: Binding affinity to recombinant Escherichia coli rhomboid protease GlpG H254A mutant expressed in Escherichia coli C43(DE3) cells by electrospray mass spectrometric analysis. The method in brief: as §2

In assay [10] the target is T4, Cathepsin G (Homo sapiens) (UniProt P08311).
T4 sequence (whole entry): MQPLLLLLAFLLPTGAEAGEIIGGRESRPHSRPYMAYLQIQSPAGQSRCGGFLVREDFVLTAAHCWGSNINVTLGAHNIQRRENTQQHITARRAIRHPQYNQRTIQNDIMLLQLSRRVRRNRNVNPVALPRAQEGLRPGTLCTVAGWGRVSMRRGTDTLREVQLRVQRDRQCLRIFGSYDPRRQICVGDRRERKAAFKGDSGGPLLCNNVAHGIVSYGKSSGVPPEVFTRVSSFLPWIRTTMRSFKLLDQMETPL
Nature of the assay: Inhibition of human neutrophil cathepsin G at 10 uM using N-Succinyl-Ala-Ala-Pro-Phe-p-nitroanilide as substrate preincubated for 30 mins followed by substrate addition measured at 1 min time interval for 5 mins by fluorescence assay. The conditions noted are these: in the assay text read “absorbance assay” for “fluorescence assay”. A digest of the protocol:
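Compound or DMSO preincubated with 200 nM human neutrophil cathepsin G for 30 min at 37°C in 100 mM HEPES, 500 mM NaCl, pH 7.4. Started with Suc-AAPF-pNA (2 mM stock). Absorbance at 410 nm read every 1 min for 5 min. Initial slope gives velocity; % activity relative to DMSO.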

The test system of assay [11] is T5, Rhomboid protease GlpG (Escherichia coli (strain K12)), P09391 [S201T].
T5 sequence (whole entry): T2 sequence (whole entry) with S201T
Nature of the assay: Binding affinity to recombinant Escherichia coli rhomboid protease GlpG S201T mutant expressed in Escherichia coli C43(DE3) cells by electrospray mass spectrometric analysis. The method in brief: as §2

Assay [12] deals with Escherichia coli. Nature of the assay: Reversible inhibition of recombinant Escherichia coli N-terminal His-tagged rhomboid protease GlpG expressed in Escherichia coli C43(DE3) cells assessed as recovery of enzyme activity at 1 uM using KSp76 as substrate preincubated for 1 hr followed by substrate addition measured over 120 mins by rapid dilution based fluorescence assay. A digest of the protocol: as §1

Assay [13] can be described thus: Inhibition of recombinant Escherichia coli N-terminal His-tagged rhomboid protease GlpG expressed in Escherichia coli C43(DE3) cells using KSp53 as substrate incubated for 1 hr followed by substrate addition by fluorescence assay. The note with it: in the assay text read “KSp35” for “KSp53”. A digest of the protocol:
as §3

A further assay addresses Chymotrypsinogen A (Bos taurus, UniProt P00766). Briefly: Inhibition of bovine pancreas alpha-chymotrypsin using KSp21 as substrate preincubated for 30 mins followed by substrate addition measured after 50 to 60 mins by fluorescence assay.

Positions count from the first letter of the chain named. Activity calls are given as the source filed them. The rule behind the calls is not given here.

For the compound `CCC(=O)Oc1c(/C=C/c2nc3ccccc3c(=O)o2)cccc1OC`, in the assay with Escherichia coli [1], the inhibition entry is “inactive”.
For the compound `COc1oc(=O)c2cc(N)ccc2c1Cl`, in the assay with Escherichia coli [2], the inhibition entry is “inactive”.
For `COc1ccc(-c2nc3ccccc3c(=O)o2)cc1`, the inhibition entry in the assay with Escherichia coli [1] was “inactive”.
What is called IC50 is the concentration at which inhibition is half-maximal. As to `O=c1oc(/C=C/c2ccccc2Cl)nc2ccccc12`, the result (in the assay on Escherichia coli [3]; in [5]) was Active. The inhibition entry (in [4]; in assay [6]; in the assay filed under Bos taurus) was “inactive” each time. Also, the IC50 in assay [7] worked out at 4.4 µM. For the same compound, the inhibition entry (in the assay with Escherichia coli [1]; in the assay with Escherichia coli [8]; in assay [10]) was “Active” throughout. In addition, the outcome in [9] and in assay [11] was inactive.
As to `O=c1oc(-c2cccc(Br)c2)nc2ccccc12`, in the assay on Escherichia coli [1], the inhibition result was “inactive”.
Take `O=c1oc(-c2ccccc2F)nc2ccccc12`: in the assay on Escherichia coli [1], the inhibition entry is “inactive”.
With `O=C1CC(c2ccccc2)N1C(=O)Oc1ccccc1` (configuration not stated), the inhibition result in the assay on Escherichia coli [12] was “Active”.
As for `COc1ccc(/C=C/c2nc3ccccc3c(=O)o2)cc1`, the inhibition entry (in assay [4]; in the assay filed under Bos taurus; in assay [10]) was “inactive” in each case. Moreover, the IC50 in assay [13] was 48 µM. In the assay with Escherichia coli [1], the inhibition result is “Active”.
For `O=c1oc(/C=C/c2ccc(F)c(F)c2)nc2ccccc12`, the inhibition result in the assay on Escherichia coli [1] was “inactive”.
Consider `O=c1oc(-c2ccco2)nc2ccccc12`, for which the inhibition entry with Escherichia coli [1] was “inactive”.
As to `O=c1oc(/C=C/c2ccccc2)nc2ccccc12`, the outcome with Escherichia coli [3] was Active. The inhibition result (in assay [4]; in assay [6]; in the assay listed under Bos taurus) was “inactive” throughout. In addition, in assay [13], the IC50 turned out to be 3.7 µM. In addition, the inhibition result (in the assay with Escherichia coli [1]; in [10]) was “Active” each time.
`O=c1oc(-c2cccc(F)c2)nc2ccccc12`: the inhibition result in the assay with Escherichia coli [1] is “inactive”.
In the case of `O=c1oc(-c2ccc(F)cc2)nc2ccccc12`, in the assay with Escherichia coli [1], the inhibition result is “inactive”.
In the case of `O=c1oc(Cl)c(Cl)c2ccccc12`, the inhibition result (in assay [4]; in the assay filed under Bos taurus) was “Active” in each case. This compound also showed an IC50 at Chymotrypsinogen A of 3.5 µM.
On to `O=c1oc(-c2ccccc2)nc2ccccc12`, for which the inhibition entry with Escherichia coli [1] was “inactive”.
